According to ChEMBL document CHEMBL1135185, “Synthesis and PTP1B inhibition of 1,2-naphthoquinone derivatives as potent anti-diabetic agents” (Bioorg Med Chem Lett, 2002):
One block for each molecule: values may come before it. Activity calls are given as the source filed them. The calls are words filed in the database; no cut-off is given here.

Columns and labels:
[1] = biological target: T1, Tyrosine-protein phosphatase non-receptor type 1 (Homo sapiens, UniProt P18031); assay: In vitro inhibitory activity against recombinant human protein-tyrosine phosphatase 1B (PTP1B) using fluorescein diphosphate (FDP) as a substrate; Not active
T1 sequence (P18031 whole entry): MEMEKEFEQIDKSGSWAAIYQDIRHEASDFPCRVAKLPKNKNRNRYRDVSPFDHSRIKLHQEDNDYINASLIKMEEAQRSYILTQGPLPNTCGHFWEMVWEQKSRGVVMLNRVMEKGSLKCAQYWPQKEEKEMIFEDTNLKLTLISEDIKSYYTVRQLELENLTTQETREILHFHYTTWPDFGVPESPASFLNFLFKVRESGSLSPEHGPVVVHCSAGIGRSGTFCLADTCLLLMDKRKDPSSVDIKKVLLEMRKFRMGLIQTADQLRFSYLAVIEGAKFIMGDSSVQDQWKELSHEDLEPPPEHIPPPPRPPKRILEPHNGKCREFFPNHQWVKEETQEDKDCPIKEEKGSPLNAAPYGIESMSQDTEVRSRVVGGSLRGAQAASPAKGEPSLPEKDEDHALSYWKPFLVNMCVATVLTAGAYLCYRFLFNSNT
Summary of the method: (§1)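 Recombinant human PTP1B enzyme, fluorescein diphosphate (FDP) as substrate. Enzyme activity was followed by fluorescence measurement. IC50 values were obtained by direct regression curve analysis.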

[2] = biological target: T1, Tyrosine-protein phosphatase non-receptor type 1; assay: In vitro inhibitory activity against recombinant human protein-tyrosine phosphatase 1B (PTP1B) using fluorescein diphosphate (FDP) as a substrate; summary of the method: as §1
[3] = biological target: T1, Tyrosine-protein phosphatase non-receptor type 1; assay: Inhibition of human Protein-tyrosine phosphatase 1B (PTP1B) using fluorescein diphosphate (FDP); summary of the method: as §1
[4] = biological target: T2, M-phase inducer phosphatase 2 (Homo sapiens, UniProt P30305); assay: In vitro inhibitory activity against recombinant human Cdc25B using fluorescein diphosphate (FDP) as a substrate
T2 sequence (P30305 whole entry): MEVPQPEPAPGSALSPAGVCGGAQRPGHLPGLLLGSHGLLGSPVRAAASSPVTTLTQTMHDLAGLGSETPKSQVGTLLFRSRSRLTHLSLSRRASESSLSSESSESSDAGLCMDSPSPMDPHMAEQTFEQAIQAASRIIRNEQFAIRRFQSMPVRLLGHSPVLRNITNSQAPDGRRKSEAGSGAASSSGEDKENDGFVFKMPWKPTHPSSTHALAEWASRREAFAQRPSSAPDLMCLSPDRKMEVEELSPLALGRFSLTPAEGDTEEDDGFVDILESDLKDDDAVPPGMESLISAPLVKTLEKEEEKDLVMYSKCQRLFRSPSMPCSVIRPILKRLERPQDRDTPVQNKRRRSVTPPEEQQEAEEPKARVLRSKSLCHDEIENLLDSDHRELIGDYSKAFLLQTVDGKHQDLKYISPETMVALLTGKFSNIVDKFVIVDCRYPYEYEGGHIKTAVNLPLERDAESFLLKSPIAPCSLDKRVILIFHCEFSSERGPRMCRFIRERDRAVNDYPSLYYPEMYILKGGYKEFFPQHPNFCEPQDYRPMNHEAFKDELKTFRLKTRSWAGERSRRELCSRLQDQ

[5] = biological target: Receptor-type tyrosine-protein phosphatase F (Homo sapiens, UniProt P10586); assay: In vitro inhibitory activity against recombinant human LAR using fluorescein diphosphate (FDP) as a substrate
[6] = In vitro inhibitory activity against recombinant […] Yop using fluorescein diphosphate (FDP) as a substrate
[7] = biological target: T3, Receptor-type tyrosine-protein phosphatase C (Homo sapiens, UniProt P08575); assay: In vitro inhibitory activity against recombinant human CD45 using fluorescein diphosphate (FDP) as a substrate
T3 sequence (P08575 whole entry): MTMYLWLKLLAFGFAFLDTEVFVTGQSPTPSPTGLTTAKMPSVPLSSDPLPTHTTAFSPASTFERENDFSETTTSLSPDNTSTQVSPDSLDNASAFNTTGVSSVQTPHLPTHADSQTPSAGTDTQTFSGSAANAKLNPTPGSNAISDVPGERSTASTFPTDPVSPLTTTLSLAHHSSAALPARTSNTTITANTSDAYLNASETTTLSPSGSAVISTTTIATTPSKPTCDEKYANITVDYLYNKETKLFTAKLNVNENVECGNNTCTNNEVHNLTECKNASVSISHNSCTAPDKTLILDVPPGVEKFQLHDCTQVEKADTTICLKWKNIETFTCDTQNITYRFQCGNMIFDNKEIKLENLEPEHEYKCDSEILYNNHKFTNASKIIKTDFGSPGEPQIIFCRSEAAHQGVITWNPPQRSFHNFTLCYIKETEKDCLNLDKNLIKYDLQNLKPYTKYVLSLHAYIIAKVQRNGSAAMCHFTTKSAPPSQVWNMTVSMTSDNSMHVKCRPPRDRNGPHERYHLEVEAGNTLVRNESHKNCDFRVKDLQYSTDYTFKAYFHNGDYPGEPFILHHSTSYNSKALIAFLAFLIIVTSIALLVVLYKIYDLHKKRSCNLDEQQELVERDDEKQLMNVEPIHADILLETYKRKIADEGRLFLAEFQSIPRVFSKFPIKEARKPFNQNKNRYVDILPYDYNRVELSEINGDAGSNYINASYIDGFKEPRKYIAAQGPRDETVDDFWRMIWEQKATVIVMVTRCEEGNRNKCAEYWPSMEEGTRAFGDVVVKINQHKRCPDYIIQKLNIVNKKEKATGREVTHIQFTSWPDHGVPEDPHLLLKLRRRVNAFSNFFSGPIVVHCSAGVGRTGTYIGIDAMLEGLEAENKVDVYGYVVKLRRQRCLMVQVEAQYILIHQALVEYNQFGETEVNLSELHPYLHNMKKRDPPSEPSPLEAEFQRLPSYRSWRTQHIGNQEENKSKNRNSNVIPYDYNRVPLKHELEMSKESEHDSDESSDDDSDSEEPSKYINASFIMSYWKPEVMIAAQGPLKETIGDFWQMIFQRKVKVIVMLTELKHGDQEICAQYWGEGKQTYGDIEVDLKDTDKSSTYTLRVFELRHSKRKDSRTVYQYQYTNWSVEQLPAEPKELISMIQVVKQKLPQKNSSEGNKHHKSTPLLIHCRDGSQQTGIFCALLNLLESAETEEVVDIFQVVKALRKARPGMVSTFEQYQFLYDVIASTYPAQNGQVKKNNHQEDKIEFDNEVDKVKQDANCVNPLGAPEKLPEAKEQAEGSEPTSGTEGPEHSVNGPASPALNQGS

[8] = In vitro inhibitory activity against recombinant human PPI using fluorescein diphosphate (FDP) as a substrate
Mus musculus = assay: In vivo test to determine the ability to reduce plasma glucose levels in ob/ob mice at oral dose of 25 mg/kg/day for 5 days; Active; type: functional, organism-based

Sequence of Receptor-type tyrosine-protein phosphatase F (P10586 whole entry): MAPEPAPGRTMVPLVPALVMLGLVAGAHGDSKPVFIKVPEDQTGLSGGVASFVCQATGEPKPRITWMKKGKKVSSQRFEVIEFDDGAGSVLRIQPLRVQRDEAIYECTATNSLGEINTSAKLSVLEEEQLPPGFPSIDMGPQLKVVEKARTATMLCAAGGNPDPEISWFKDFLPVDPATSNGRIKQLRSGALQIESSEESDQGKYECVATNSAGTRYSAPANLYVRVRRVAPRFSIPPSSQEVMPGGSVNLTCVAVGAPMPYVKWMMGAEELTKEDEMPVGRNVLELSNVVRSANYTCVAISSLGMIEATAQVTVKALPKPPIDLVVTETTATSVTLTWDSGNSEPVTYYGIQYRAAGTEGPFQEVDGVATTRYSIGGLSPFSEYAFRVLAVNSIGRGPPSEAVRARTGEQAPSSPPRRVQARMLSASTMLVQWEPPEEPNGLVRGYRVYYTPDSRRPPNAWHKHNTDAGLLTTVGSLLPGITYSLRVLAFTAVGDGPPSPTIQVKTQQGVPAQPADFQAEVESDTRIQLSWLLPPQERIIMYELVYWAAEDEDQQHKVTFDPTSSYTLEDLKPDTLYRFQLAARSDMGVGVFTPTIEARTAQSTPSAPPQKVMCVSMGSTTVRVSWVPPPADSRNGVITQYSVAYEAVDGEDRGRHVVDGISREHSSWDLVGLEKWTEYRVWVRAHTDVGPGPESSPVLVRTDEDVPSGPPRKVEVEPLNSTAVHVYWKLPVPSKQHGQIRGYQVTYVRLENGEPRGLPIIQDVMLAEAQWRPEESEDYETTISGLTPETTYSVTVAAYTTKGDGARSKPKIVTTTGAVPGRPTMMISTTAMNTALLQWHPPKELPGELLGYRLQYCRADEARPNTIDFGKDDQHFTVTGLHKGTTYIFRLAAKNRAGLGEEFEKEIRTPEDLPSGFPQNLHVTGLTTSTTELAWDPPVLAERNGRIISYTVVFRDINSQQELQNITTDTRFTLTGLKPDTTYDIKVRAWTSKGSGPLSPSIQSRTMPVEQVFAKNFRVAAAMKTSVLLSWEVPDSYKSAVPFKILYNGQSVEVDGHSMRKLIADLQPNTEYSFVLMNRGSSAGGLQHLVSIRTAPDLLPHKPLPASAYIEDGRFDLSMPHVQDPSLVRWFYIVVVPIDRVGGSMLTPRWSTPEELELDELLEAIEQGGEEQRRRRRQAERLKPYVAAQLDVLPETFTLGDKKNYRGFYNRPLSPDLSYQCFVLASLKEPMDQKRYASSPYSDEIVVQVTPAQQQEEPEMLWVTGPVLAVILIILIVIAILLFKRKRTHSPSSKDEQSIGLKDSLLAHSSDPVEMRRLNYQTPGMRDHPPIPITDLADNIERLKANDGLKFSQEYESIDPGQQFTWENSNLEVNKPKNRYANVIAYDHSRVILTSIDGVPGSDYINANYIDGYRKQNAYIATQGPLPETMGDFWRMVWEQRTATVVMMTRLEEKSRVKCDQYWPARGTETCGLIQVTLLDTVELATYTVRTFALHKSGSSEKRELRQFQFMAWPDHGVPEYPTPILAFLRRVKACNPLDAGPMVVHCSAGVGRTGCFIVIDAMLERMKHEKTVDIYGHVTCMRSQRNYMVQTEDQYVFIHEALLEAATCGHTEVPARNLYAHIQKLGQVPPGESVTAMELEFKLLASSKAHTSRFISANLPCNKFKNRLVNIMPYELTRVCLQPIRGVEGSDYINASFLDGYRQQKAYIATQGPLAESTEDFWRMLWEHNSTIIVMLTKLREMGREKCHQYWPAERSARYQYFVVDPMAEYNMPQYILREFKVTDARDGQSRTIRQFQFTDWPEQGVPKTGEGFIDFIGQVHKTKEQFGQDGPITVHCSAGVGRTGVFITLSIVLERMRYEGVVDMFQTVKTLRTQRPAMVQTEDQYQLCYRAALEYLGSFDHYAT

SMILES: O=C1C=C(S(=O)(=O)O)c2ccccc2C1=O
IC50 ([2]; read-out: IC50): 5290 nM

SMILES: O=C(Nc1cccc2c1C(=O)C(=O)C=C2c1ccccc1)OCc1ccccc1
IC50 ([2]; read-out: IC50): 1340 nM

SMILES: CCCCC1=CC(=O)C(=O)c2ccccc21
IC50 [1]: Not Active

SMILES: CCCCCCCCCCC1=CC(=O)C(=O)c2ccccc21
IC50 [1]: Not Active

SMILES: COC(=O)CCC1=C(c2ccccc2)c2cc(CCC(=O)OC)ccc2C(=O)C1=O
IC50 [3]: 680 nM

SMILES: CCOC(=O)c1ccc(CCC2=C(c3ccccc3)c3ccccc3C(=O)C2=O)cc1
IC50 [3]: 1010 nM

SMILES: CC(C)(C)c1cc(C2=CC(=O)C(=O)c3ccccc32)cc(C(C)(C)C)c1O
IC50 ([2]; read-out: IC50): 5730 nM

SMILES: O=C(O)COc1ccc(CC2=C(c3ccccc3)c3ccccc3C(=O)C2=O)cc1
IC50 [3]: 1540 nM

SMILES: O=C(O)COc1ccc(CC2=C(n3ccc4ccccc43)c3ccccc3C(=O)C2=O)cc1
IC50 [3]: 1010 nM

SMILES: CCOC(=O)CCC1=C(n2ccc3ccccc32)c2ccccc2C(=O)C1=O
IC50 [3]: 270 nM

SMILES: O=C1C=C(n2ccc3ccccc32)c2ccc(OC(Cc3ccccc3)C(=O)O)cc2C1=O (stereo unspecified)
IC50 ([2]; read-out: IC50): 2070 nM

SMILES: CCCCCCC1=CC(=O)C(=O)c2ccccc21
IC50 ([2]; read-out: IC50): 3300 nM

SMILES: O=C1C=C(C2CCCC2)c2ccccc2C1=O
IC50 ([2]; read-out: IC50): 4200 nM

SMILES: COC(=O)CCC1=C(n2ccc3ccccc32)c2ccc(CCC(=O)OC)cc2C(=O)C1=O
IC50 [3]: 940 nM

SMILES: O=C1C=C(OCCCO)c2ccccc2C1=O
IC50 ([2]; read-out: IC50): 36500 nM

SMILES: CCOC(=O)Nc1cccc2c1C(=O)C(=O)C=C2c1ccccc1
IC50 ([2]; read-out: IC50): 650 nM

SMILES: CC(C)(C)OC(=O)COc1ccc(CC2=C(n3ccc4ccccc43)c3ccccc3C(=O)C2=O)cc1
IC50 [3]: 650 nM | Reduction (Mus musculus): Active

SMILES: CC(C)(C)OC(=O)COc1ccc(CC2=C(c3ccccc3)c3ccccc3C(=O)C2=O)cc1
IC50 [3]: 1480 nM

SMILES: COC(=O)C(Cc1ccccc1)Oc1ccc2c(c1)C(=O)C(=O)C=C2c1ccccc1 (stereo unspecified)
IC50 ([2]; read-out: IC50): 2540 nM

SMILES: CCOC(=O)COc1ccc(C2=CC(=O)C(=O)c3ccccc32)cc1
IC50 ([2]; read-out: IC50): 1070 nM

SMILES: O=C(Nc1ccc2c(c1)C(=O)C(=O)C=C2c1ccccc1)OCc1ccccc1
IC50 ([2]; read-out: IC50): 2250 nM

SMILES: O=C1C=Cc2ccccc2C1=O [1,2-NAPHTHOQUINONE]
IC50 [3]: 24600 nM

SMILES: COC(=O)CCc1ccc2c(c1)C(n1ccc3ccccc31)=CC(=O)C2=O
IC50 [3]: 920 nM

SMILES: O=C1C=C(N2CCCC2)c2ccccc2C1=O
IC50 [2]: Not Active

SMILES: O=C1C=C(c2c[nH]c3ccc(C(=O)O)cc23)c2ccccc2C1=O
IC50 ([2]; read-out: IC50): 3000 nM

SMILES: O=C1C=C(C2CCCCC2)c2ccccc2C1=O
IC50 [4]: 3000 nM | IC50 [5]: 8990 nM | IC50 ([2]; read-out: IC50): 320 nM | IC50 [6]: 17900 nM | IC50 [7]: 3270 nM | IC50 [8]: 8060 nM

Continued, values first:

IC50 [1]: Not Active
SMILES: O=C1C=C(c2c(-c3ccccc3)[nH]c3ccccc23)c2ccccc2C1=O

IC50 ([2]; read-out: IC50): 2150 nM
SMILES: O=C1C=C(c2cccc3ccccc23)c2ccccc2C1=O

IC50 [1]: Not Active
SMILES: Cc1c(C2=CC(=O)C(=O)c3ccccc32)c2ccccc2n1C

IC50 ([2]; read-out: IC50): 4560 nM
SMILES: O=C1C=C(c2c[nH]c3cc(C(=O)O)ccc23)c2ccccc2C1=O

IC50 ([2]; read-out: IC50): 440 nM
SMILES: O=C1C=C(c2ccc(O)cc2)c2ccccc2C1=O

IC50 ([2]; read-out: IC50): 2690 nM
SMILES: CCCCCOC1=C(c2ccccc2)c2ccccc2C(=O)C1=O

IC50 [1]: Not Active
SMILES: CCCCCOc1ccc2c(c1)C(c1ccccc1)=CC(=O)C2=O

IC50 [3]: 330 nM
SMILES: COC(=O)CCc1ccc2c(c1)C(c1ccccc1)=CC(=O)C2=O

IC50 [4]: 1950 nM | IC50 [5]: 10200 nM | IC50 ([2]; read-out: IC50): 1130 nM | IC50 [6]: 25600 nM | IC50 [7]: 3070 nM | IC50 [8]: 3190 nM
SMILES: O=C1C=C(c2c[nH]c3ccccc23)c2ccccc2C1=O

IC50 ([2]; read-out: IC50): 920 nM
SMILES: CCCCCOc1ccc2c(c1)C(=O)C(=O)C=C2c1ccccc1

IC50 ([2]; read-out: IC50): 24600 nM
SMILES: NC1=CC(=O)C(=O)c2ccccc21 [4-AMINO-[1,2]NAPHTHOQUINONE]

IC50 [3]: 430 nM
SMILES: CCOC(=O)CCC1=C(c2ccccc2)c2ccccc2C(=O)C1=O

IC50 [4]: 2130 nM | IC50 ([2]; read-out: IC50): 1540 nM | IC50 [6]: 12000 nM | IC50 [7]: 1650 nM
SMILES: COC(=O)c1ccc(C2=CC(=O)C(=O)c3ccccc32)cc1

IC50 ([2]; read-out: IC50): 10100 nM
SMILES: CC(C)C1=CC(=O)C(=O)c2ccccc21

IC50 ([2]; read-out: IC50): 1170 nM
SMILES: O=C1C=C(c2ccccc2[N+](=O)[O-])c2ccccc2C1=O

IC50 ([2]; read-out: IC50): 1420 nM
SMILES: O=C1C=C(Cc2ccccc2)c2ccccc2C1=O

IC50 ([2]; read-out: IC50): 2040 nM
SMILES: COc1ccc2c(c1)C(=O)C(=O)C=C2c1ccccc1

IC50 ([2]; read-out: IC50): 34900 nM
SMILES: CN(C1=CC(=O)C(=O)c2ccccc21)c1ccccc1

IC50 ([2]; read-out: IC50): 5050 nM
SMILES: O=C1C=C(c2cc(Cl)ccc2Cl)c2ccccc2C1=O

IC50 ([2]; read-out: IC50): 500 nM
SMILES: O=C1C=C(c2cc(F)ccc2F)c2ccccc2C1=O

IC50 ([2]; read-out: IC50): 5400 nM
SMILES: O=C1C=C(c2ccc(-c3ccccc3)cc2)c2ccccc2C1=O

IC50 ([2]; read-out: IC50): 2150 nM
SMILES: CCOC(=O)COc1ccccc1C1=CC(=O)C(=O)c2ccccc21

IC50 [4]: 9520 nM | IC50 ([2]; read-out: IC50): 860 nM | IC50 [6]: 21100 nM | IC50 [7]: 840 nM | IC50 [8]: 8370 nM
SMILES: O=C1C=C(c2ccccc2)c2ccccc2C1=O

IC50 ([2]; read-out: IC50): 5240 nM
SMILES: COc1ccc(C2=CC(=O)C(=O)c3ccccc32)cc1

IC50 ([2]; read-out: IC50): 29100 nM
SMILES: COC1=CC(=O)C(=O)c2ccccc21

IC50 ([2]; read-out: IC50): 1600 nM
SMILES: O=C1C=C(c2ccccc2O)c2ccccc2C1=O

IC50 [3]: 610 nM
SMILES: CCN(CC)C(=O)CCC1=C(c2ccccc2)c2ccccc2C(=O)C1=O
